Series [1] in a line: Displacement of [3H]ditolylguanidine from sigma2 receptor in guinea pig brain membrane. It is filed as cell membranes, Cavia porcellus. The method in brief:
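[3H]DTG competition binding with 500 nM (+)-PTZ present to mask σ1 sites, on fresh-frozen male English Hartley guinea pig brain membranes. Duplicate wells, four repeats. Compound stocks were 10^-3 M in acidified 1% EtOH/water.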

The subject of series [2] is sigma1/sigma2 receptors (Cavia porcellus). The series is described as follows: Selectivity ratio, ratio of Ki for guinea pig sigma1 receptor to Ki for guinea pig sigma2 receptor.
The target of series [3] is Sigma non-opioid intracellular receptor 1 (Cavia porcellus, UniProt Q60492). The series is described as follows: Displacement of [3H]-(+)-pentazocine from Sigma1-receptor in guinea pig brain membrane. It is filed as cell membranes. The method in brief:
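Competition binding with [3H](+)-PTZ as radioligand on membranes from fresh-frozen male English Hartley guinea pig brain. Duplicates, repeated four times. Test compounds came from 10^-3 M stocks in acidified 1% EtOH/water.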

Series [4] is described as follows: Chemical stability of the compound assessed as decomposition after 25 days by HPLC analysis. It is filed as physicochemical. To be noted: 600 h. In short, it runs like this:
(§1)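 Compounds held at 10^-3 M in aqueous stock buffer of 1% EtOH with AcOH: 2.5% AcOH generally, 0.1% AcOH for the HCl and oxalate salts. Stored in stock buffer, then purity analysed by analytical HPLC at the stated time point (16 h, 44 h or 25 days).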

Series [5] in a line: Chemical stability of the compound assessed as compound remaining after 16 hrs by HPLC analysis. It is filed as physicochemical. To be noted: read-out: Activity. The method in brief:
as §1

Series [6] is described as follows: Chemical stability of the compound assessed as compound remaining after 44 hrs by HPLC analysis. It is filed as physicochemical. To be noted: read-out: Activity. The method in brief:
as §1

Sigma non-opioid intracellular receptor 1, sequence (Q60492 whole entry): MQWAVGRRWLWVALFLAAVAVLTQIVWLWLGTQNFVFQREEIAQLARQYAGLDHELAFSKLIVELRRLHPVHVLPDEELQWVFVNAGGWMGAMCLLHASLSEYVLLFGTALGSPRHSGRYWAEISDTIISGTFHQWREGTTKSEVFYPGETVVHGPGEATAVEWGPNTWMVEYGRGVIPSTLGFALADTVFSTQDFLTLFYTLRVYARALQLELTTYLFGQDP

With `COc1cc2c(cc1OC)CCN(CCCCNC(=O)c1cc(Br)cc(OC)c1OC)CC2`, the Ki came to 734 nM in series [1] and 5070 nM in series [3]. Further, the Ratio Ki in series [2] was determined as 8.5.

On to `COc1cc2c(cc1OC)N(CCCCNC(=O)c1cc(Br)cc(OC)c1OC)CC2`, for which the Ki in series [1] is 9680 nM; in series [3], 4520 nM. The Ratio Ki in series [2] was found to be 0.47. Also, in series [4], the Stability result was “Unstable”. The remaining at 16 h in series [5] was 86%.

In series [1], `COc1cc2c(cc1OC)CN(CCCCNC(=O)c1cc(Br)cc(OC)c1OC)CC2` registered a Ki of 2.7 nM.

`COc1ccc(CCN(C)CCCCNC(=O)c2cc(Br)cc(OC)c2OC)cc1OC` came in with a Ki in series [1] of 2130 nM.

As for `COc1cc2c(cc1OC)N(CCCCNC(=O)c1cc(Br)cc(OC)c1OC)CCC2`, the Ki in series [1] stood at 5820 nM; in series [3] it was 4500 nM. The Ratio Ki in series [2] is 0.77. Further, the remaining at 16 h in series [5] was found to be 90%. Moreover, the remaining at 44 h in series [6] amounted to 38%.

For the molecule `COc1cc2c(cc1OC)CN(CCCCNC(=O)c1cc(Br)cc(OC)c1OC)CCC2`, the Ki came to 315 nM in series [1] and 2070 nM in series [3]. Moreover, the Ratio Ki in series [2] worked out at 6.58.

Consider `COc1ccc(CCNCCCCNC(=O)c2cc(Br)cc(OC)c2OC)cc1OC`, for which affinity in series [1] was put at a Ki of 4620 nM. Moreover, in series [2], the Ratio Ki worked out at 0.2.

Molecule `COc1ccc(CCN2CCN(CCCc3ccccc3)CC2)cc1OC` [[11C]SA4503] came in with a Ki in series [1] of 89.5 nM. In other words, the double-digit nanomolar range.

Take `COc1cc2c(cc1OC)CN(CCCCNC(=O)c1cc(Br)cc(OC)c1OC)C2`: the results for the Ki in series [1] and in series [3] were 0.82 nM and 1440 nM, respectively. Further, in series [2], the Ratio Ki turned out to be 1760.

For `COc1cc2c(cc1OC)N(CCCCNC(=O)c1cc(Br)cc(OC)c1OC)CCCC2`, the Ki in series [1] came to 8960 nM; in series [3] it was 2560 nM.

The record behind these values is ChEMBL document CHEMBL1681788, “Effect of structural modification in the amine portion of substituted aminobutyl-benzamides as ligands for binding σ1 and σ2 receptors” (Bioorg Med Chem, 2011).
